# Reference: ChEMBL document CHEMBL1142371, “Synthesis and biological evaluation of imidazol-2-one derivatives as potential antitumor agents” (Bioorg Med Chem, 2008)
# Assays:
# HL-60 = assay: Cytotoxicity against human HL60 cells after 48 hrs by MTT assay; format: functional, cell-based; details: HL-60, 48 h
# In short: (§1)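 MTT read-out after 48 h drug exposure; MTT then added for a further 4 h at 37 °C, formazan dissolved in DMSO, absorbance at 570 nm. Triplicate wells in three independent experiments; IC50 = concentration giving 50% inhibition of cell viability, values are means of three experiments.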
# K562 [1] = assay: Cytotoxicity against human K562 cells after 48 hrs by MTT assay; format: functional, cell-based; details: K562, 48 h; in short: as §1
# [2] = Cytotoxicity against multidrug-resistant human K562R cells after 48 hrs by MTT assay; format: functional, cell-based; details: K-562R; in short: as §1
# PC-3 = assay: Cytotoxicity against human PC3 cells after 48 hrs by MTT assay; format: functional, cell-based; details: PC-3, 48 h; in short: as §1
# MCF7 = assay: Cytotoxicity against human MCF7 cells after 48 hrs by MTT assay; format: functional, cell-based; details: MCF7, 48 h; in short: as §1
# [3] = Cytotoxicity against human ECA109 cells after 48 hrs by MTT assay; format: functional, cell-based; details: ECa-109, 48 h; in short: as §1
# Bel-7402 = assay: Cytotoxicity against human BEL-7402 cells after 48 hrs by MTT assay; format: functional, cell-based; details: Bel-7402, 48 h; in short: as §1
# A549 = assay: Cytotoxicity against human A549 cells after 48 hrs by MTT assay; format: functional, cell-based; details: A549, 48 h; in short: as §1
# CCRF S-180 [4] = assay: animal or person; details: Mus musculus, CCRF S-180, ip, 240 h, read-out: Inhibition
# H22 = assay: animal or person; details: Mus musculus, H22, ip, 240 h, read-out: Inhibition
# CCRF S-180 [5] = assay: Antitumor activity in mouse xenografted with S180 cells assessed as inhibition of tumor growth at 15 mg/kg/day, im after 10 days; format: functional; details: CCRF S-180, im, 240 h, route intramuscular
# In short: (§2)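 S-180 or H-22 cells expanded in mice for 10 days, then 2.5 × 10⁶ viable tumor cells per mouse injected subcutaneously into the armpit of female mice (9 per treated group, 18 negative controls). Compound given im once daily for 10 consecutive days; saline negative control, cyclophosphamide 30.0 mg/kg ip positive control. Tumors excised and weighed on day 10; inhibition rate = (C − T)/C × 100 from mean tumor weights.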
# Mus musculus [6] = assay: Effect on body weight in mouse bearing H22 cells at 5 mg/kg/day, im after 10 days; format: functional; details: route intramuscular
# In short: (§3)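 Female tumor-bearing mice (S-180 or H-22, 2.5 × 10⁶ cells subcutaneously in armpit) dosed im once daily for 10 consecutive days; saline negative control. Initial and end body weights recorded per group.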
# Mus musculus [7] = assay: Effect on body weight in mouse bearing H22 cells at 20 mg/kg/day, im after 10 days; format: functional; details: route intramuscular; in short: as §3
# K562 [8] = assay: Cell cycle arrest in human K562 cells assessed as accumulation at G2/M phase at 0.01 uM after 48 hrs by flow cytometry; format: functional
# In short: (§4)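 K562 cells in exponential growth exposed 48 h to 0–1 µM compound. Cells washed twice in PBS, fixed in 70% ethanol at −20 °C, RNase-treated 1 h at 37 °C, stained with propidium iodide 30 min at 4 °C. DNA content by flow cytometry gives cell-cycle phase distribution and apoptotic fraction.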
# K562 [9] = assay: Cell cycle arrest in human K562 cells assessed as accumulation at S phase at 0.01 uM after 48 hrs by flow cytometry; format: functional; in short: as §4
# K562 [10] = assay: Induction of apoptosis in human K562 cells at 0.1 uM after 48 hrs by flow cytometry; format: functional; in short: as §4
# K562 [11] = assay: Induction of apoptosis in human K562 cells at 1 uM after 48 hrs by flow cytometry; format: functional; in short: as §4
# Mus musculus [12] = assay: Effect on body weight in mouse bearing S180 cells at 15 mg/kg/day, im after 10 days; format: functional, CCRF S-180; details: route intramuscular; in short: as §3
# Mus musculus [13] = assay: Antitumor activity in mouse xenografted with H22 cells assessed as inhibition of tumor growth at 5 mg/kg/day, im after 10 days; format: functional; details: 240 h, route intramuscular; in short: as §2
# Mus musculus [14] = assay: Antitumor activity in mouse xenografted with H22 cells assessed as inhibition of tumor growth at 20 mg/kg/day, im after 10 days; format: functional; details: 240 h, route intramuscular; in short: as §2
SMILES,IC50 (HL-60) [µM],IC50 (K562 [1]) [µM],IC50 [2] [µM],IC50 (PC-3) [µM],IC50 (MCF7) [µM],IC50 [3] [µM],IC50 (Bel-7402) [µM],IC50 (A549) [µM],inhibition in vivo at 30 mg/kg/day (CCRF S-180 [4]) [%],inhibition in vivo at 30 mg/kg/day (H22) [%],inhibition in vivo at 15 mg/kg/day (CCRF S-180 [5]) [%],Activity (Mus musculus [6]) [g],Activity (Mus musculus [7]) [g],Activity (K562 [8]) [%],Activity (K562 [9]) [%],Activity (K562 [10]) [%],Activity (K562 [11]) [%],Activity (Mus musculus [12]) [g],inhibition in vivo at 5 mg/kg/day (Mus musculus [13]) [%],inhibition in vivo at 20 mg/kg/day (Mus musculus [14]) [%]
COc1ccc(-c2cn(C(C)=O)c(=O)n2-c2cc(OC)c(OC)c(OC)c2)cc1OC,12.2,43.4,> 50,> 50,> 50,> 50,> 50,> 50,–,–,–,–,–,–,–,–,–,–,–,–
COc1ccc(-c2cn(C(C)=O)c(=O)n2-c2cc(OC)c(OC)c(OC)c2)cc1[N+](=O)[O-],5.6,> 50,> 50,30.3,> 50,30.8,35.7,40.9,–,–,–,–,–,–,–,–,–,–,–,–
COc1cc(-n2c(-c3ccc(Cl)cc3)cn(C(C)=O)c2=O)cc(OC)c1OC,4.9,> 50,–,–,–,> 50,–,> 50,–,–,–,–,–,–,–,–,–,–,–,–
COc1ccc(-c2c[nH]c(=O)n2-c2cc(OC)c(OC)c(OC)c2)cc1,19.8,–,> 50,> 50,–,> 50,–,> 50,–,–,–,–,–,–,–,–,–,–,–,–
COc1cc(-n2c(-c3ccc(F)cc3F)cn(C(C)=O)c2=O)cc(OC)c1OC,7.6,> 50,> 50,34.3,49.3,> 50,36.2,24.1,–,–,–,–,–,–,–,–,–,–,–,–
O=P1(N(CCCl)CCCl)NCCCO1 (centres undefined) [CYCLOPHOSPHAMIDE ANHYDROUS],–,–,–,–,–,–,–,–,63.5,36.2,–,–,–,–,–,–,–,–,–,–
COc1cc(-n2c(-c3ccc(O)cc3)c[nH]c2=O)cc(OC)c1OC,20,> 50,> 50,30.2,> 50,> 50,> 50,> 50,–,–,–,–,–,–,–,–,–,–,–,–
COc1ccc(-c2cn(C(=O)Nc3cc(OC)c(OC)c(OC)c3)c(=O)n2-c2cc(OC)c(OC)c(OC)c2)cc1OC,6.5,> 50,> 50,> 50,> 50,> 50,> 50,> 50,–,–,–,–,–,–,–,–,–,–,–,–
COc1ccc(-c2cn(C(=O)Nc3cc(OC)c(OC)c(OC)c3)c(=O)n2-c2cc(OC)c(OC)c(OC)c2)cc1O,15.4,> 50,> 50,> 50,–,> 50,–,> 50,–,–,–,–,–,–,–,–,–,–,–,–
COc1cc(-n2c(-c3ccc(Br)cc3)cn(C(C)=O)c2=O)cc(OC)c1OC,0.2,1,0.9,3.1,10.6,3.8,1.2,1.3,–,–,55.3,26.8,27.6,31,54,45.6,78.6,35.1,29.4,55.5
CC(=O)O[C@@]12CO[C@@H]1C[C@H](O)[C@@]1(C)C(=O)[C@H](O)C3=C(C)[C@@H](OC(=O)[C@H](O)[C@@H](NC(=O)OC(C)(C)C)c4ccccc4)C[C@@](O)([C@@H](OC(=O)c4ccccc4)[C@H]21)C3(C)C [DOCETAXEL],–,8.5,–,54.8,4,–,–,1.7,–,–,–,–,–,–,–,–,–,–,–,–
COc1cc(-n2c(-c3ccccc3)cn(C(C)=O)c2=O)cc(OC)c1OC,5.6,> 50,9.6,> 50,> 50,> 50,> 50,> 50,–,–,–,–,–,–,–,–,–,–,–,–
COc1ccc(-c2cn(C(=O)Nc3cc(OC)c(OC)c(OC)c3)c(=O)n2-c2cc(OC)c(OC)c(OC)c2)cc1N,3.1,5.8,9.4,10,> 50,> 50,10.1,11.1,–,–,–,–,–,–,–,–,–,–,–,–
COc1ccc(-c2cn(C(=O)Nc3cc(OC)c(OC)c(OC)c3)c(=O)n2-c2cc(OC)c(OC)c(OC)c2)cc1,5.4,3.8,3.5,49.7,> 50,> 50,> 50,> 50,–,–,–,–,–,–,–,–,–,–,–,–
COc1ccc(-c2c[nH]c(=O)n2-c2cc(OC)c(OC)c(OC)c2)cc1N,10.3,49.2,> 50,49.8,> 50,> 50,> 50,> 50,–,–,–,–,–,–,–,–,–,–,–,–
COc1ccc(-c2c[nH]c(=O)n2-c2cc(OC)c(OC)c(OC)c2)cc1[N+](=O)[O-],14.3,–,> 50,> 50,–,> 50,–,> 50,–,–,–,–,–,–,–,–,–,–,–,–
COc1ccc(-c2cn(C(C)=O)c(=O)n2-c2cc(OC)c(OC)c(OC)c2)cc1N,0.4,0.5,49.3,21.4,43.4,> 50,0.6,1.1,–,–,–,–,–,–,–,–,–,–,–,–
COc1ccc(-c2cn(C(=O)Nc3cc(OC)c(OC)c(OC)c3)c(=O)n2-c2cc(OC)c(OC)c(OC)c2)cc1[N+](=O)[O-],19.7,7.2,> 50,> 50,–,> 50,–,> 50,–,–,–,–,–,–,–,–,–,–,–,–
COc1ccc(-c2cn(C(C)=O)c(=O)n2-c2cc(OC)c(OC)c(OC)c2)cc1,5.5,0.2,9.5,19.7,> 50,> 50,9.5,17.8,–,–,–,–,–,–,–,–,–,–,–,–
COc1ccc(-c2c[nH]c(=O)n2-c2cc(OC)c(OC)c(OC)c2)cc1OC,38.8,–,> 50,> 50,–,> 50,–,> 50,–,–,–,–,–,–,–,–,–,–,–,–
COc1cc(NC(=O)n2cc(-c3ccc(O)cc3)n(-c3cc(OC)c(OC)c(OC)c3)c2=O)cc(OC)c1OC,6.3,10.4,> 50,3,> 50,> 50,> 50,2.5,–,–,–,–,–,–,–,–,–,–,–,–
COc1cc(-n2c(-c3ccc([N+](=O)[O-])cc3)cn(C(C)=O)c2=O)cc(OC)c1OC,7.2,26.6,49.6,32.9,> 50,> 50,> 50,49.6,–,–,–,–,–,–,–,–,–,–,–,–
